According to paper PMC4233149 (Clinical cancer research : an official journal of the …, 2014):

Test system: pSer473 AKT
Experiment: PD biomarker in paired tumor biopsies
Format: in vivo, human
Outline: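 Paired tumor biopsies were taken before and on treatment (oral QW or 60mg QOD). pSer473 AKT was quantified by MSD electrochemiluminescence assay validated to Good Clinical Practice standards. Levels were expressed as percent of each patient's baseline.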

With `NC1(c2ccc(-c3nc4ccn5c(=O)[nH]nc5c4cc3-c3ccccc3)cc2)CCC1` [MK-2206] the “pSer473 AKT levels, % of baseline levels (range)” value (60mg QOD, 3 patients) was 45.3-56.2%, the “mean pSer473 AKT levels, % of baseline levels” value (60mg QOD, 3 patients, p=0.004) was 50.1% and the “pSer473 AKT signal, % of baseline levels (range)” value (200mg QW, 5 patients) was 37.5-60.3%. The “pSer473 AKT signal, % of baseline levels” value (200mg QW, 5 patients, p=0.0003) was 50.0%.
